Compound activity: PubChem BioAssay, several laboratories
HDAC3 inh – HDAC3 deacetylase inhibitors, primary screen, biochemical, fluorescence, cell-free homogeneous; recombinant HDAC3, fluorogenic peptide/trypsin coupled; Histone deacetylase 3 (Homo sapiens), O15379; inhibition, % at 8.3 µM; actives 0.15% (n = 320,000); in the data active = inhibition above about 26%, passing the limit was not always enough
ALR H2O2 inh – inhibitors of human ALR sulfhydryl oxidase, primary screen, biochemical, H2O2 detection, HRP-luminol luminescence, single point. FAD-linked sulfhydryl oxidase ALR (Homo sapiens), P55789. purified ALR, DTT oxidation. inhibition, % (test concentration not listed). actives 3.8% (n = 290,000). AID 485317, 2010;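 active = mean replicate inhibition above about 79%, with every replicate also reaching it, limit read from the data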
FAS TE block – FAS thioesterase domain inhibitors, primary screen, biochemical, fluorescence intensity, uHTS; inhibition, % at 15 µM; recombinant FAS-TE, OMFH fluorogenic substrate, fluorescence endpoint; actives 0.67% (n = 360,000);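 active = compounds whose normalised, plate-corrected inhibition of enzyme fluorescence in the single-dose primary screen is 50% or more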
M18AAP inhibitor – PfM18AAP inhibitors, malaria aminopeptidase, primary screen, biochemical, QFRET, recombinant enzyme | actives 1.2% (n = 290,000) | M18 aspartyl aminopeptidase (Plasmodium falciparum 3D7) | H-Glu-NHMec fluorogenic cleavage | inhibition, % at 7.35 µM;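 active = inhibition above the campaign mean inhibition over all tested compounds plus 3 SD, cut at about 28% in these data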
UCH37 inh – inhibitors of human UCH37 deubiquitinase, primary screen, biochemical, Ub-AMC cleavage, fluorescence. purified proteasome/UCH37. inhibition, % (no concentration beside the values). actives 0.33% (n = 330,000). AID 588478, 2011;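 active = mean inhibition over replicate wells above about 20%, limit read from the data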
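Material: human UCH37 enzyme supplied as purified proteasome complex / Amount: 0.15 nM proteasome as dispensed / Buffer or medium: pH 7.4 Tris-HCl (50 mM) with ovalbumin, ATP-MgCl2, DTT / Times: preincubation 30 min, reaction 25 min, room temperature / Technique: AMC fluorescence from Ub-AMC cleavage, excitation 355 nm, emission 460 nm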
Rtt109 HAT inh – inhibitors of C. albicans Rtt109/Vps75 HAT, primary screen, biochemical, ThioGlo CoA-SH fluorescence, plate reader | inhibition, % at 34.9 µM | purified Rtt109/Vps75, 4 h | actives 0.16% (n = 330,000) | Histone acetyltransferase RTT109 (Candida albicans (strain SC5314 / ATCC MYA-2876)), …;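 active = inhibition of at least 50% in every replicate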
Each line names hits and unclear results; the compound was inactive in the other large screens. In the library only some 4.6% were active in any assay of this set; here they are far more common.

Cc1cc(C)n2nc(SCC(=O)N3CCN(c4ccccc4)CC3)nc2n1	ALR H2O2 inh 97.9 (no result: M18AAP inhibitor)
O=C1CCCC2=C1C(c1ccc(O)c(O)c1)Nc1ccc3ccccc3c12 (stereo unspecified)	ALR H2O2 inh 98 (no result: M18AAP inhibitor)
COC(=O)c1sc2ccccc2c1NC(=O)c1ccc(S(=O)(=O)N2CCC(C)CC2)cc1	none
Cc1ccc(C(C2=C(O)CC(C)(C)CC2=O)C2C(=O)CC(C)(C)CC2=O)o1 (stereo unspecified)	ALR H2O2 inh 97
CCOC(=O)n1ccc(C(=O)Nc2ccccc2F)n1	ALR H2O2 inh 96
Clc1ccc(-c2csc(NN=Cc3ccco3)n2)cc1	none (no result: HDAC3 inh, ALR H2O2 inh, FAS TE block, M18AAP inhibitor, Rtt109 HAT inh)
Cc1n[nH]c(C)c1CCC(=O)NN=Cc1c[nH]c2ccccc12	none (no result: HDAC3 inh, ALR H2O2 inh, FAS TE block, M18AAP inhibitor, Rtt109 HAT inh)
N#C/C(=C\c1ccc(O)c(O)c1)C(=O)NCCc1ccccc1	ALR H2O2 inh 98.5 (no result: M18AAP inhibitor)
CC(=NNC(=O)c1c(C)nc2ccccn12)c1ccc(N2CCOCC2)cc1	none (no result: HDAC3 inh, ALR H2O2 inh, FAS TE block, M18AAP inhibitor, Rtt109 HAT inh)
CC(CCc1ccccc1)=NNC(=O)COc1ccccc1C	none (no result: HDAC3 inh, ALR H2O2 inh, FAS TE block, M18AAP inhibitor, Rtt109 HAT inh)
Cc1cc(C)n(CC(=O)NN=Cc2cccc([N+](=O)[O-])c2)n1	none (no result: HDAC3 inh, ALR H2O2 inh, FAS TE block, M18AAP inhibitor, Rtt109 HAT inh)
O=[N+]([O-])c1cccc(C=NN2CCN(Cc3ccccc3)CC2)c1	none (no result: HDAC3 inh, ALR H2O2 inh, FAS TE block, M18AAP inhibitor, Rtt109 HAT inh)
CCOc1cc(/C=C2\C(=O)ON=C2c2ccccc2)ccc1OC	ALR H2O2 inh 92.3
